Measured values gathered from unrelated publications.
Protocols differ between the studies behind these lines.
Toll-like receptor 1/2: Toll-like receptor 1/2 (Homo sapiens, UniProt O60603+Q15399)
Chymotrypsinogen A: Chymotrypsinogen A (Bos taurus, UniProt P00766)
lecA: PA-I galactophilic lectin (lecA, Pseudomonas aeruginosa, UniProt Q05097)

SMILES	target	assay	conditions	measurement	value
CNc1ccc(C(F)(F)F)cc1-n1cnc(-c2ccc(C(F)(F)F)cc2)c1	Toll-like receptor 1/2	reporter gene, agonist	–	EC50	240 nM
NC(=O)C1=CN([C@@H]2O[C@H](COP(=O)(O)OP(=O)(O)OC[C@H]3O[C@@H](n4cnc5c(N)ncnc54)[C@H](O)[C@@H]3O)[C@@H](O)[C@H]2O)C=CC1	ADH1 (Saccharomyces cerevisiae, UniProt P00330, H16R)	enzyme activity, inhibitor	–	Ki	12000 nM
OC[C@@H]1[C@@H](O)[C@H](O)[C@@H](O)[C@@H]2O[C@H]12	Beta-glucosidase (GBA2, Homo sapiens, UniProt Q9HCG7)	enzyme activity, inhibitor	pH 5.5, lysate	IC50	350 nM
CNc1ccc([N+](=O)[O-])cc1-n1cnc(-c2ccc(C(C)(C)C)cc2)c1	Toll-like receptor 1/2	reporter gene, agonist	–	EC50	150 nM
CCCC[C@H](NC(=O)[C@H](CCC(N)=O)NC(=O)[C@H](CO)NC(=O)[C@H](Cc1ccccc1)NC(=O)CCCCCNC(=O)c1ccc(I)cc1)C(=O)N[C@@H](CCCBr)B(O)O	Chymotrypsinogen A	enzyme activity, inhibitor, fluorescence	–	Ki	653 nM
Cc1cnc(-c2ccc(-c3ccc(NC(=O)Nc4c(F)cc(F)cc4F)cc3F)c3c2C(=O)NC3)[nH]1	Tyrosine-protein kinase Fer (FER, Homo sapiens, UniProt P16591)	binding, competition with immobilised ligand	–	Kd	14 nM
CNc1nc(I)nc2c1ncn2[C@H]1C[C@H](OP(=O)(O)O)[C@]2(COP(=O)(O)O)C[C@H]12	P2Y purinoceptor 1 (Rattus norvegicus, UniProt P49651)	calcium signal, antagonist	–	Kb	5.4 nM
CC[C@H](C)[C@H](NC(=O)[C@H](Cc1ccccc1)NC(=O)[C@H](CCC(=O)O)NC(=O)[C@H](CCCCN)NC(=O)[C@H](C)NC(=O)[C@H](C)NC(=O)[C@H](CCC(N)=O)NC(=O)CNC(=O)[C@H](CCC(=O)O)NC(=O)[C@H](CC(C)C)NC(=O)[C@H](Cc1ccc(O)cc1)NC(=O)[C@H](CO)NC(=O)[C@H](CO)NC(=O)[C@@H](NC(=O)[C@H](CC(=O)O)NC(=O)[C@H](CO)NC(=O)[C@@H](NC(=O)[C@H](Cc1ccccc1)NC(=O)[C@@H](NC(=O)CNC(=O)[C@H](CCC(=O)O)NC(=O)[C@H](C)NC(=O)[C@@H](N)Cc1c[nH]cn1)[C@@H](C)O)[C@@H](C)O)C(C)C)C(=O)N[C@@H](C)C(=O)N[C@@H](Cc1c[nH]c2ccccc12)C(=O)N[C@@H](CC(C)C)C(=O)N[C@H](C(=O)N[C@@H](CCCCN)C(=O)NCC(=O)N[C@@H](CCCN=C(N)N)C(=O)NCC(=O)O)C(C)C	Gastric inhibitory polypeptide receptor (Mus musculus, UniProt Q0P543)	reporter gene, agonist, luciferase	–	EC50	> 1000 nM
CCCC[C@H](NC(=O)[C@H](CCC(N)=O)NC(=O)[C@H](CO)NC(=O)C[C@@H](Cc1ccc2ccccc2c1)NC(=O)CCCCCN)C(=O)N[C@@H](CCCBr)B(O)O	Chymotrypsinogen A	enzyme activity, inhibitor, fluorescence	–	Ki	506 nM
O=C(Cn1cc(CN2CCN(c3cc4c(cc3F)c(=O)c(C(=O)O)cn4C3CC3)CC2)nn1)Nc1ccc(S[C@@H]2O[C@H](CO)[C@H](O)[C@H](O)[C@H]2O)cc1	lecA	ligand displacement, FP	–	Ki	3820 nM
CCCCc1ccc(-c2cn(-c3cc([N+](=O)[O-])ccc3NC)cn2)cc1	Toll-like receptor 1/2	reporter gene, agonist	–	EC50	230 nM
O=C(CCn1cc(CCN2CCN(c3cc4c(cc3F)c(=O)c(C(=O)O)cn4C3CC3)CC2)nn1)Nc1ccc(S[C@@H]2O[C@H](CO)[C@H](O)[C@H](O)[C@H]2O)cc1	lecA	ligand displacement, FP	–	Ki	3190 nM
CNc1ccc(C(=O)OC)cc1-n1cnc(-c2ccc(C(F)(F)F)cc2)c1	Toll-like receptor 1/2	reporter gene, agonist	–	EC50	> 100000 nM
